Values belong to the molecule of their own block, whether it stands above or below them.
Key:
[1] = Dark toxicity in human MCF7 cells assessed as reduction in cell viability incubated for 72 hrs by MTT assay; format: cell-based
Outline: (§1)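 Cells seeded at 9000/well in DMEM with 10% FBS, grown 24 h at 37 °C in 5% CO2. Compound in medium with ≤1% DMSO for 1 h at 37 °C in the dark, washed twice with PBS, kept unirradiated, then incubated 72 h in the dark. MTT (5 mg mL-1 stock) added for 2 h at 37 °C, formazan dissolved in DMSO, absorbance read at 570 nm.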

A549 [2] = experiment: Photocytotoxicity in human A549 cells assessed as reduction in cell viability preincubated for 1 hr followed by visible light irradiation for 30 mins and measured after 72 hrs by MTT assay; format: functional, cell-based; conditions: for IC50: A549, light or radiation study
Outline: (§2)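 A549 or MCF7 cells (9000/well, grown 24 h) were given compound in medium with ≤1% DMSO for 1 h at 37 °C in the dark, washed twice and placed in PBS. They were irradiated with 400–700 nm light (11 mW) for 10, 20 or 30 min, then incubated 72 h in the dark. Viability was read by MTT (2 h, 37 °C), with formazan in DMSO at 570 nm. Unirradiated wells served as dark control.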

MCF7 = experiment: Photocytotoxicity in human MCF7 cells assessed as reduction in cell viability preincubated for 1 hr followed by visible light irradiation for 30 mins and measured after 72 hrs by MTT assay; format: functional, cell-based; conditions: MCF7, light or radiation study; outline: as §2
[3] = (§3) Dark toxicity in human A549 cells assessed as reduction in cell viability incubated for 72 hrs by MTT assay; format: cell-based; conditions: A549 cells; outline: as §1
A549 [4] = experiment: Photocytotoxicity in human A549 cells assessed as reduction in cell viability preincubated for 1 hr followed by two-photon NIR light irradiation for 10 mins and measured after 72 hrs by MTT assay; conditions: A549, light or radiation study
A549 [5] = experiment: Photocytotoxicity in human A549 cells assessed as reduction in cell viability at 10 uM preincubated for 1 hr followed by two-photon NIR light irradiation for 5 mins and measured after 72 hrs by MTT assay; format: functional; conditions: time 4385 min, 73.08 h
Outline: (§4)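 A549 cells (9000/well) were treated with compound for 1 h at 37 °C in the dark, then moved to PBS. They were irradiated with a two-photon femtosecond laser (800 nm, 50 mW) for 0, 5, 10, 15 or 20 min, then incubated 72 h in the dark in medium. Viability was read by MTT over 2 h, with formazan in DMSO at 570 nm. Unirradiated wells served as dark control.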

A549 [6] = experiment: Dark toxicity in human A549 cells assessed as reduction in cell viability upto 20 uM incubated for 72 hrs by MTT assay; format: cell-based; conditions: a549, 72 h; outline: as §1
[7] = Drug uptake in human A549 cells at 10 uM incubated for 1 hr by FACS analysis; format: ADME, cell-based; conditions: a549, 1 h
Outline: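 A549 cells (1.5 × 10^5/well) were washed and given 10 µM compound in medium with 1% DMSO for 0, 0.5, 1 or 2 h at 37 °C. They were irradiated in PBS with visible light (400–700 nm, 11 mW) for 10 min, then trypsinized and resuspended in HBSS. Blue coumarin fluorescence was read by flow cytometry on about 10000 cells.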

[8] = Drug release in 1: 9 DMSO/PBS at pH 7 at 50 uM under visible light irradiation upto 20 mins by emission spectroscopy; format: ADME; conditions: buffer, pH 7, 20 min
Outline: (§5)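 Drug release was measured across pH 4–9. Solutions of 50 µM in 1:9 DMSO/buffer were irradiated with 400–700 nm light (11 mW) at 2 cm and 25 °C, in 2-min steps over 0–20 min. Release was taken from coumarin reporter emission (ex 385 nm, em 475 nm). A dark control received no light.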

[9] = Drug localization in human A549 cells mitochondria at 10 uM incubated for 1 hr prior to PBS washout followed by visible light irradiation for 10 mins by inverted fluorescence microscopy analysis; format: ADME; conditions: a549, 1 h
Outline: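 A549 cells were loaded with 10 µM compound in complete DMEM for 1 h at 37 °C, washed, and irradiated in PBS with 400–700 nm light (11 mW) for 10 min. Mito Red (100 nM, 15 min) was added before a PBS wash. Coumarin signal was imaged at ex/em 350/460 nm and Mito Red at 550/580 nm. Overlap was taken from a scatter plot as Pearson's correlation coefficient.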

[10] = Lipophilicity, logP of compound in n-Octanol/water; format: physicochemical
[11] = Drug release in 1: 9 DMSO/PBS at pH 4 at 50 uM under visible light irradiation upto 20 mins by emission spectroscopy; format: ADME; conditions: buffer, pH 4, 20 min; outline: as §5
A549 [12] = experiment: Photocytotoxicity in human A549 cells assessed as reduction in cell viability at 10 uM preincubated for 1 hr followed by two-photon NIR light irradiation for 10 mins and measured after 72 hrs by MTT assay; format: functional; conditions: time 4390 min, 73.17 h; outline: as §4
A549 [13] = experiment: Photocytotoxicity in human A549 cells assessed as reduction in cell viability at 10 uM preincubated for 1 hr followed by two-photon NIR light irradiation for 20 mins and measured after 72 hrs by MTT assay; format: functional; conditions: time 4400 min, 73.33 h; outline: as §4
A549 [14] = experiment: as §3; format: cell-based; conditions: a549, 72 h, time 72 hrs; outline: as §1
A549 [15] = experiment: Induction of mitochondrial membrane depolarization in human A549 cells after 1 hr by JC-1 dye staining based FACS analysis (reference value: 5.3 +/- 1.1 %); format: functional
A549 [16] = experiment: Induction of mitochondrial membrane depolarization in human A549 cells after 30 mins by JC-1 dye staining based FACS analysis (reference value: 5.3 +/- 1.1 %); format: functional; conditions: 0.5 h
A549 [17] = experiment: Photo-induced drug release in human A549 cells assessed as increase in blue fluorescence at 10 uM incubated for 1 hr prior to PBS washout followed by visible light irradiation for 2 mins and further incubated for 10 mins by fluorescence imaging analysis; format: ADME, cell-based; conditions: a549, 1 h
Outline: (§6)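 A549 cells (2 × 10^5/well, seeded a day before) received 10 µM compound for 1 h at 37 °C in the dark and were washed with cold PBS. They were irradiated with 400–700 nm light (11 mW) for 0, 2, 5, 10, 15, 20 or 30 min, then held 10 min. Blue-channel fluorescence was imaged and given as the mean of 30 cells, fitted to an exponential.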

A549 [18] = experiment: Photo-induced drug release in human A549 cells assessed as increase in blue fluorescence at 10 uM incubated for 1 hr prior to PBS washout followed by visible light irradiation and further incubated for 10 mins by fluorescence imaging analysis; format: ADME, cell-based; conditions: a549, 1 h, TDE = time-dependent effect; outline: as §6
A549 [19] = experiment: Photocytotoxicity in human A549 cells assessed as reduction in cell viability at 5 uM preincubated for 1 hr followed by visible light irradiation upto 30 mins and measured after 72 hrs by MTT assay; format: functional, cell-based; conditions: time 73.5 hrs, TDE = time-dependent effect; outline: as §2
[20] = Drug release in 1: 9 DMSO/PBS at pH 9 at 50 uM under visible light irradiation upto 20 mins by emission spectroscopy; format: ADME; conditions: buffer, pH 9, 20 min; outline: as §5

Compound: Nc1ccn([C@@H]2O[C@H](CO)[C@@H](O)C2(F)F)c(=O)n1 [GEMCITABINE]
IC50 at 72 h [1]: 1460 nM | IC50 (A549 [2]): 650 nM | IC50 (MCF7): 1360 nM | IC50 at 72 h [3]: 750 nM | IC50 (A549 [4]): 800 nM

Drug uptake [7]: Active | Drug metabolism [8]: Active | Drug uptake [9]: Active | logP [10]: 2.1 | Drug metabolism [11]: Active | Drug metabolism (A549 [17]): Metabolite_Detected | Drug metabolism (A549 [18]): Tde | Drug metabolism [20]: Active
Compound: CCN(CC)c1ccc(/C=C/C(=O)OC[C@H]2O[C@@H](n3ccc(N)nc3=O)C(F)(F)[C@@H]2O)c(O)c1
IC50 (A549 [2]): 5050 nM | Activity (A549 [2]; time 73.5 hrs): Dose-Dependent Effect | Activity (A549 [5]): 35% | Activity (A549 [6]): Non-Toxic | IC50 (MCF7): 5450 nM | Activity (A549 [12]): 47% | Activity (A549 [13]): 57% | Activity (A549 [14]): Non-Toxic | Activity (A549 [15]): 82.3% | Activity (A549 [16]): 13.9% | IC50 (A549 [4]): 12500 nM | Activity (A549 [19]): Tde

— ChEMBL document CHEMBL5329148, “Visible and NIR light photoactivatable o-hydroxycinnamate system for efficient drug release with fluorescence monitoring” (RSC Med Chem, 2023)
